Assay results as given in article PMC2882528 (Molecular pharmaceutics, 2010).

Experiments:
Type in all cases: cell-based, rat
IEC-6 cells = test: Measurement of intracellular ROS; details: ritonavir 15 µM, VC 15 µg/ml, EL 20 µg/ml, OA 10 µg/ml, 4 h
In short: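 IEC-6 rat intestinal epithelial cells (passages 15-20; DMEM, 10% FBS, 0.1 U/mL insulin, penicillin/streptomycin, 37 °C, 5% CO2) in 12-well plates are exposed for 4 h to test compound with or without antioxidant, all in DMSO. One fraction is used for protein. The other is lysed in 0.1 N NaOH/50% methanol and centrifuged, and fluorescence is read at ex 485/em 520 nm. Results are mean ± SD of 3 independent experiments.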

[1] = test system: IEC-6 stable cell line expressing SEAP; test: SEAP enzyme activity assay; details: ritonavir 15 µM; VC 15 µg/ml, VE 20 µg/ml, EL 20 µg/ml, OA 10 µg/ml; 24 h
In short: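 An IEC-6 line stably transfected with pSEAP reporter plasmid is treated for 24 h with test compound (15 µM) alone or with individual antioxidant. DMSO is the vehicle control and thapsigargin 100 nM is the ER-stress reference. Secreted alkaline phosphatase activity is expressed as percent of vehicle control. Results are mean ± SD of 3 independent experiments.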

CHOP = test: Western blot analysis of CHOP; details: IEC-6 cells, 4 h; for Effect of antioxidant on ritonavir-induced CHOP expression: ritonavir 15 µM

| Compound | Effect of antioxidant on ritonavir-induced ROS production (IEC-6 cells) | Effect of antioxidant on ritonavir-induced inhibition of SEAP activity [1] | Effect of antioxidant on ritonavir-induced CHOP expression (CHOP) | CHOP expression (CHOP; 15 µM) |
| --- | --- | --- | --- | --- |
| CCCCC/C=C\C/C=C\CCCCCCCC(=O)OCC [ethyl linoleate] | able to reduce | significantly inhibited | significantly reduced |  |
| CCCCCCCC/C=C\CCCCCCCC(=O)O [oleic acid] | able to reduce | significantly inhibited | significantly reduced |  |
| CC(C)c1nc(CN(C)C(=O)N[C@H](C(=O)N[C@@H](Cc2ccccc2)C[C@H](O)[C@H](Cc2ccccc2)NC(=O)OCc2cncs2)C(C)C)cs1 [ritonavir, reference compound] |  |  |  | significantly induced |
| O=C1O[C@H]([C@@H](O)CO)C(O)=C1O [vitamin C] | able to reduce | significantly inhibited | significantly reduced |  |
| vitamin E |  | significantly inhibited | less effect |  |
